Measured values: publication PMC6542364 (Journal of the American Chemical Society, 2019)

Tested on: HS-5 cells
Assay: 3D cell spheroid formation from a 2D cell sheet
Type: cell-based
Conditions: co-incubation with pD1-B 200 μM, biotin e.g. 500 μM, 24 h
In short: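 HS-5 fibroblast monolayers were kept in culture medium with the test compound at 200 μM for 24 h, with medium alone as control. In the competition arm, free biotin at 500 μM was co-incubated with the test compound. Cell clustering and spheroid formation were recorded by optical imaging.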

SMILES: O=C(O)CCCC[C@@H]1SC[C@@H]2NC(=O)N[C@@H]21 [biotin]
- effect of competing biotin on pD1-B-induced cell spheroid formation: blocks the formation of cell spheroids in a concentration dependent manner
